# Experimental data collected from several papers.
# Compare with care: the assays were run in different laboratories.
Structure (SMILES),species,medium,route,dose,notes,AUC(0-t)
Cc1ccc(OCC(=O)N[C@@H](Cc2c[nH]c3ccccc23)C(=O)OC(C)C)cc1,male Sprague-Dawley mouse,plasma,oral,20 mg/kg,,3260 ng·h/mL
OCc1ccc(-c2nn(Cc3ccccc3)c3ccccc23)o1,male CD-1 mouse,plasma,intraperitoneal,30 mg/kg,,3370 ng·h/mL
COC1=CC(c2ccc[nH]2)=N/C1=C\c1[nH]c(Cc2ccc(OC(F)(F)F)cc2)cc1Cc1ccc(OC(F)(F)F)cc1,male CD-1 mouse,liver,oral,40 mg/kg,single dose,494000 ng·h/mL
Cc1cc(-c2ccnc3[nH]cc(F)c23)cc(F)c1[C@@]1(O)[C@H](C)CN(C2CCS(=O)(=O)CC2)C[C@@H]1C,male CD-1 mouse,plasma,intravenous,1 mg/kg,,3020 ng·h/mL
Cc1ncsc1-c1ccc([C@H](C)NC(=O)[C@@H]2C[C@@H](O)CN2C(=O)[C@@H](NC(=O)CCc2ccc(C#Cc3ccc(C(=O)NCCCn4cc(-c5ccc6c(c5)CCN6C(=O)Cc5cccc(OC(F)(F)F)c5)c5c(N)ncnc54)cc3)cn2)C(C)(C)C)cc1,male C57BL/6 mouse,plasma,intravenous,1 mg/kg,,6600 ng·h/mL
Cc1ccc(N(c2ccc(NC(=O)CN(C)c3ccccc3N3CCCC3=O)cc2)C(C)C)cc1,male CD-1 mouse,plasma,oral,20 mg/kg,,2710 ng·h/mL
NCc1ccc(-c2nn(Cc3ccncc3)c3ccccc23)o1,male CD-1 mouse,plasma,oral,10 mg/kg,,314 ng·h/mL
Cc1ncsc1-c1ccc([C@H](C)NC(=O)[C@@H]2C[C@@H](O)CN2C(=O)[C@@H](NC(=O)CCCCCCCCCCC(=O)NCCCn2cc(-c3ccc4c(c3)CCN4C(=O)Cc3cccc(OC(F)(F)F)c3)c3c(N)ncnc32)C(C)(C)C)cc1,mouse,plasma,intravenous,1 mg/kg,,835 ng·h/mL
NCc1ccc(-c2nn(Cc3ccccc3)c3ccccc23)o1,male CD-1 mouse,plasma,intraperitoneal,30 mg/kg,,9120 ng·h/mL
O=C1CCC(N2Cc3cc(C4CCN(Cc5ccccc5)CC4)ccc3C2=O)C(=O)N1 (stereo not shown),male CD-1 mouse,plasma,intravenous,1 mg/kg,,310 ng·h/mL
C[C@@H](CN1CCC(n2c(=O)[nH]c3cc(Cl)ccc32)CC1)NC(=O)c1ccc2ccccc2c1,male CD-1 mouse,plasma,intravenous,1 mg/kg,single dose,11.9 ng·h/mL
Cc1cc(-c2ccnc3[nH]cc(F)c23)cc(F)c1[C@@]1(O)[C@H](C)CN(C(=O)CN)C[C@@H]1C,male CD-1 mouse,plasma,intravenous,1 mg/kg,,18400 ng·h/mL
OCc1nc2ccc(NCc3ccc(C(F)(F)F)cc3)cc2[nH]1,male BALB/c mouse,plasma,oral,10 mg/kg,,2730 ng·h/mL
Cc1ncsc1-c1ccc([C@H](CC(=O)N2CCN(c3ccc(C#Cc4ccc(C(=O)N5CCC(n6cc(-c7ccc8c(c7)CCN8C(=O)Cc7cccc(OC(F)(F)F)c7)c7c(N)ncnc76)CC5)cc4)cn3)CC2)NC(=O)[C@@H]2C[C@@H](O)CN2C(=O)[C@@H](NC(=O)C2(F)CC2)C(C)(C)C)cc1,male C57BL/6 mouse,plasma,intravenous,1 mg/kg,,7260 ng·h/mL
CCOC(=O)c1c(NC(=O)CNC(C)C)sc2c1CCCCC2,male mouse,plasma,intraperitoneal,5 mg/kg,single dose,300 ng·h/mL
Cc1nc2ccc(OCc3ccc(C(F)(F)F)cc3)cc2[nH]1,male BALB/c mouse,plasma,oral,10 mg/kg,,13200 ng·h/mL
Oc1ccc([C@@H]2Oc3ccc(O)cc3[C@@H]3CCC[C@@H]32)cc1,male C57BL/6 mouse,plasma,oral,10 mg/kg,,1.17 µM·h
CN(C)C(=O)c1cc2cnc(Nc3ccc(-c4ccc5c(=O)cc(N6CCOCC6)oc5c4)cc3)nc2n1C1CCCC1.Cl,BALB/c mouse,plasma,oral,20 mg/kg,,7480 ng·h/mL
COC1=CC(c2ccc[nH]2)=N/C1=C\c1cc(Cc2ccc(OC(F)(F)F)cc2)c(C)[nH]1.Cl,male CD-1 mouse,plasma,oral,40 mg/kg,single dose,8220 ng·h/mL
